Measurements pooled from the literature.
Each line is one published result; the experiments were not run side by side.
Read-out: cell growth or viability

Structure (SMILES) | cell line | assay | conditions | endpoint | result
Cc1cccc(/C=C/C(=O)Nc2cccc(-c3ccnc(N4CCOCC4)c3)c2)c1 | HeLa | MTT | 5 µM | inhibition | 24.1%
C[C@@H]1CC[C@@H]([C@](C)(O)Cn2cnc3ccccc32)[C@H](OCc2ccccc2)C1 | HeLa | MTT | 10 µM, 72 h | inhibition | 32.1%
Cc1nc(Nc2ccc3c(c2)/C(=C/c2ccccc2Cl)C(=O)N3)c2ccccc2n1 | H22 | MTT |  | IC50 | 2140 nM
C#Cc1nc(C2=C(C)C(OC(=O)CCC)/C(=N/OC(=O)CCC)C2)cs1 (stereo not shown) | U2OS |  |  | CC50 | 5950 nM
O=C(C=Cc1ccccc1)Nc1cc(-c2ccnc(N3CCC(O)CC3)c2)ccn1 | HeLa | MTT | 5 µM | inhibition | 75.2%
C=CC(=O)NC1CCN(c2ncc3ncnc(Nc4ccc(Oc5ccc6c(c5)ncn6C)c(C)c4)c3n2)CC1 | LS-411N |  |  | EC50 | 11.6 nM
COc1ccc(COC[C@@](O)(CNCc2ccc(F)cc2)[C@@H]2CC[C@@H](C)C[C@H]2OCc2ccc(OC)cc2)cc1 | HeLa | MTT | 10 µM, 72 h | inhibition | 95%
Cc1cccc(/C=C/C(=O)Nc2cccc(-c3ccnc(N4CCC(CO)CC4)c3)c2)c1 | HeLa | MTT | 5 µM | inhibition | 56.2%
Cc1c(C(=O)O)ccc2c3n(nc12)[C@@H]1[C@H](C3)N(CC2CC2)[C@@]2(C(=O)Nc3cc(Cl)ccc32)[C@H]1c1cccc(Cl)c1F | U2OS |  |  | GI50 | > 90 nM
C[C@@H]1CC[C@@H]([C@](C)(O)CNCc2cccc3ccccc23)[C@H](OCc2ccccc2)C1 | HeLa | MTT | 30 µM, 72 h | inhibition | 86.8%
Cc1nc(Nc2ccc3c(c2)C(C)(C)C(=O)N3C)c2ccccc2n1 | H22 | MTT |  | IC50 | 24000 nM
C[C@@H]1CC[C@@H]([C@](C)(O)CNCc2cccc(F)c2)[C@H](OCc2ccccc2)C1 | HeLa | MTT | 10 µM, 72 h | inhibition | 72.5%
Cc1nc(N(Cc2ccccc2)c2ccc3c(c2)/C(=C/c2ccccc2)C(=O)N3Cc2ccccc2)c2ccccc2n1 (mixture of isomers) | H22 | MTT |  | IC50 | 880 nM
O=C(C=Cc1ccccc1)Nc1cc(-c2ccnc(N3CCOCC3)c2)ccn1 | HeLa | MTT | 5 µM | inhibition | 74%
C=C(COCc1ccc(OC)cc1)[C@@H]1CC[C@@H](C)C[C@H]1OCc1ccc(OC)cc1 | HeLa | MTT | 10 µM, 72 h | inhibition | 39.2%
O=C(C=Cc1ccccc1)Nc1cccc(-c2ccnc(N3CCOCC3)c2)c1 | HeLa | MTT | 5 µM | inhibition | 28.4%
C[C@@H]1CC[C@@H]([C@@](O)(CNCc2ccccc2)COCc2ccc(F)cc2)[C@H](OCc2ccc(F)cc2)C1 | HeLa | MTT | 10 µM, 72 h | inhibition | 96%
O=C(/C=C/c1cccc(F)c1)Nc1cc(-c2ccnc(N3CCC(O)CC3)c2)ccn1 | HeLa | MTT | 5 µM | inhibition | 85%
CCN1[C@@H](C(=O)NC23CCC(C(=O)O)(CC2)CC3)[C@H](c2cccc(Cl)c2F)[C@]2(C(=O)Nc3cc(Cl)ccc32)C12CCCCC2 | U2OS | resazurin | 72 h | GI50 | 703 nM
